Test results reported in ChEMBL document CHEMBL1128505, “On the quantitative structure-activity relationships of meta-substituted (S)-phenylpiperidines, a class of preferential dopamine D2 autoreceptor ligands: modeling of dopamine synthesis and release in vivo by means of partial least squares regression” (1995).

Key:
[1] = molecular target: D(2) dopamine receptor (Rattus norvegicus) (UniProt P61169); assay: Effect on extracellular DA levels in the striatal region of rat brain.; assay type: functional, tissue-based
Method in brief: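 Awake, freely moving rats; test compound injected subcutaneously, with dose varying by compound. Extracellular striatal DA measured by microdialysis, analysing perfusates collected from implanted probes. The value is the maximum DA level between 20 and 100 min after administration, expressed as percent of saline controls.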

[2] = molecular target: D(2) dopamine receptor (Rattus norvegicus) (UniProt P61169); assay: Effect on DOPA accumulation in limbic and striatal regions of reserpine-pretreated rat brains.; assay type: functional, tissue-based; conditions: Brain
Rattus norvegicus [3] = assay: The in vivo effect of the compound (sc injection, 50 umol/kg) on DOPA accumulation in limbic and striatal regions of reserpine-pretreated rat brains.; assay type: functional, Brain
Rattus norvegicus [4] = assay: In vivo effect on DOPA accumulation in limbic and striatal regions of the rat brain without reserpine pretreatment; assay type: functional, Limbic system; design: unit not given beside the values
Rattus norvegicus [5] = assay: The in vivo effect of the compound (sc,227uM/kg) on DOPA accumulation in limbic and striatal regions of the rat brain without reserpine pretreatment.; assay type: functional
Method in brief: (§1)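 No reserpine pretreatment. Rats given test compound subcutaneously, then the decarboxylase inhibitor NSD 1015. L-DOPA accumulated in limbic and striatal brain tissue was measured. The value is the maximum effect, selected at a dose where the dose-response curve had reached maximum, expressed as percent of controls.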

Rattus norvegicus [6] = assay: The in vivo effect of the compound (sc injection, 107 umol/kg) on DOPA accumulation in limbic and striatal regions of reserpine-pretreated rat brains.; assay type: functional, Brain
Method in brief: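 Rats pretreated with reserpine 18 h before subcutaneous test compound, then given the decarboxylase inhibitor NSD 1015. L-DOPA accumulation measured in limbic and striatal brain tissue. The value is the maximum effect, taken at a dose where the dose-response curve had reached maximum, expressed as percent of controls.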

Rattus norvegicus [7] = assay: The in vivo effect of the compound (sc injection, 227 umol/kg) on DOPA accumulation in limbic and striatal regions of reserpine-pretreated rat brains.; assay type: functional, Brain
Rattus norvegicus [8] = assay: The in vivo effect of the compound (sc,3.7uM/kg) on DOPA accumulation in limbic and striatal regions of the rat brain without reserpine pretreatment.; assay type: functional; method in brief: as §1

Sequence of D(2) dopamine receptor (Rattus norvegicus) (P61169 whole entry): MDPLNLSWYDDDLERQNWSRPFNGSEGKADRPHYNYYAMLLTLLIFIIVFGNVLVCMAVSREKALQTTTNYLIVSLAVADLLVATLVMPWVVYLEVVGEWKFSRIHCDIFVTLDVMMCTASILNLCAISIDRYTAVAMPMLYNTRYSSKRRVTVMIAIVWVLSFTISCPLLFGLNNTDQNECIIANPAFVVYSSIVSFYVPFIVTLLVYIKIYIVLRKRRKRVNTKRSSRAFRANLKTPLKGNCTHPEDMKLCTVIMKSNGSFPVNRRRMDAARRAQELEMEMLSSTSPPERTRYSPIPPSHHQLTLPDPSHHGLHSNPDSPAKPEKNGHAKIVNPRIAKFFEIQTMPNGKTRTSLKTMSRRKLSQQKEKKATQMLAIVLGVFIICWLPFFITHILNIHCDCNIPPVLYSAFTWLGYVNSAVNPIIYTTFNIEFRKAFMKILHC

Structure (SMILES)	Activity [1]	DOPA accumulation [2]	also measured
CCCN1CCC[C@@H](c2cccc(CO)c2)C1	191	50	–
CCCN1CCC[C@@H](c2cccc(SC)c2)C1	–	–	DOPA accumulation (Rattus norvegicus [3]): 92
CCCN1CCC[C@@H](c2cccc(CC#N)c2)C1	–	57	–
CCN1CCC[C@@H](c2cccc(OS(=O)(=O)C(F)(F)F)c2)C1	143	–	DOPA accumulation (Rattus norvegicus [4]): 286
CCCCN1CCC[C@@H](c2cccc(OS(=O)(=O)C(F)(F)F)c2)C1	–	–	DOPA accumulation (Rattus norvegicus [4]): 234
CCN1CCC[C@@H](c2cccc(C#N)c2)C1	223	–	–
CN1CCC[C@@H](c2cccc(OS(=O)(=O)C(F)(F)F)c2)C1	–	–	DOPA accumulation (Rattus norvegicus [4]): 157
C#Cc1cccc([C@@H]2CCCN(CCC)C2)c1	270	–	–
Oc1cccc([C@@H]2CCCNC2)c1	–	–	DOPA accumulation (Rattus norvegicus [5]): 44
CCCN1CCC[C@@H](c2cccc(C(C)=O)c2)C1	196	73	–
CCCN1CCC[C@@H](c2ccccc2)C1	543	–	DOPA accumulation (Rattus norvegicus [4]): 140; DOPA accumulation (Rattus norvegicus [3]): 65
CN1CCC[C@@H](c2cccc(O)c2)C1	–	–	DOPA accumulation (Rattus norvegicus [5]): 51; DOPA accumulation (Rattus norvegicus [6]): 20
CCCCN1CCC[C@@H](c2cccc(C#N)c2)C1	–	–	DOPA accumulation (Rattus norvegicus [3]): 71
CCCN1CCC[C@@H](c2cccc(C=O)c2)C1	–	83	–
CCCN1CCC[C@@H](c2cccc(O)c2)C1 [PRECLAMOL]	400	–	DOPA accumulation (Rattus norvegicus [7]): 30
CCC(C)N1CCC[C@@H](c2cccc(C#N)c2)C1 (some centres not stated)	282	–	–
CCCN1CCC[C@@H](c2cccc(C#N)c2)C1	411	105	–
CCCCN1CCC[C@@H](c2cccc(O)c2)C1	–	–	DOPA accumulation (Rattus norvegicus [6]): 22; DOPA accumulation (Rattus norvegicus [8]): 86
C=CCN1CCC[C@@H](c2cccc(C#N)c2)C1	593	85	–
CCCN1CCC[C@@H](c2cccc(OS(C)(=O)=O)c2)C1	239	92	DOPA accumulation (Rattus norvegicus [4]): 249
CCCN1CCC[C@@H](c2cccc(-c3ccsc3)c2)C1	106	–	–
CCCN1CCC[C@@H](c2cccc(N)c2)C1	–	91	–
Oc1cccc([C@@H]2CCCN(CCc3ccccc3)C2)c1	–	–	DOPA accumulation (Rattus norvegicus [6]): 22; DOPA accumulation (Rattus norvegicus [8]): 37
CCCN1CCC[C@@H](c2cccc(OC)c2)C1	–	66	–
CC(C)N1CCC[C@@H](c2cccc(O)c2)C1	56	18	DOPA accumulation (Rattus norvegicus [4]): 47
CCCN1CCC[C@@H](c2cccc(S(C)(=O)=O)c2)C1	293	95	–
C=CCN1CCC[C@@H](c2ccccc2)C1	364	–	–
CCCN1CCC[C@@H](c2cccc(Br)c2)C1	372	101	–
CCCc1cccc([C@@H]2CCCN(CCC)C2)c1	–	62	DOPA accumulation (Rattus norvegicus [4]): 190
